# Test results: ChEMBL document CHEMBL1156178, “Discovery of novel 6,6-heterocycles as transient receptor potential vanilloid (TRPV1) antagonists” (J Med Chem, 2010)
# Calls of active or inactive are those of the source. No cut-off for these calls is given here.
# How the values were obtained:
# [1] = Solubility in 0.1 N HCL after 4 hrs by HPLC/MS analysis; assay type: physicochemical
# [2] = target: Transient receptor potential cation channel subfamily V member 1 (Homo sapiens, UniProt Q8NER1); experiment: Antagonist activity at human recombinant TRPV1 expressed in HEK293 cells assessed as inhibition of capsaicin-induced calcium mobilization by FLIPR assay
# Transient receptor potential cation channel subfamily V member 1 (Homo sapiens, UniProt Q8NER1), sequence (Q8NER1 whole entry): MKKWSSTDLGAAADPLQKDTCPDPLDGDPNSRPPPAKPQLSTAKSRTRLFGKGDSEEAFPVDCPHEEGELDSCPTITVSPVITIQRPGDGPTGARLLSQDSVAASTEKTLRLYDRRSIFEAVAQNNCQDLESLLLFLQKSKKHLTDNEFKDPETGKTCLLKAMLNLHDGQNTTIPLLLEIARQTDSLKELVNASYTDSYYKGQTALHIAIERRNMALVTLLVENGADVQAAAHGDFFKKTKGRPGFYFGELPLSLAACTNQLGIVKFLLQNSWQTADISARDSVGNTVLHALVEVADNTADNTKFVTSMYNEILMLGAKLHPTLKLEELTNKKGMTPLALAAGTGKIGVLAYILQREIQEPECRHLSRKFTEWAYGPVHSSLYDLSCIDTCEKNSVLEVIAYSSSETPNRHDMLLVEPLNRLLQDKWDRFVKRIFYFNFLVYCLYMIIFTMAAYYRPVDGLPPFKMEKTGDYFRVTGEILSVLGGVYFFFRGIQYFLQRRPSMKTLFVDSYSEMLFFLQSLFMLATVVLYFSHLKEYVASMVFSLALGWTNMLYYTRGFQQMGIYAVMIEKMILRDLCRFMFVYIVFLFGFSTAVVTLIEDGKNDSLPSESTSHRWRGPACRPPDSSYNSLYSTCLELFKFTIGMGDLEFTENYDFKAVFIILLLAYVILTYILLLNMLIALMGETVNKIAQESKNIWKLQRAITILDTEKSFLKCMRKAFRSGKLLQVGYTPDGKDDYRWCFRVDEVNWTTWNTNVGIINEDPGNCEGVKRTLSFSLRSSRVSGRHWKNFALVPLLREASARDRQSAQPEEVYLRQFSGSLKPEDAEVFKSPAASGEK
# [3] = tested on: Rattus norvegicus; experiment: Liver blood flow in rat at 1 mg/kg, iv and 1 mg/kg, po; assay type: ADME, organism-based; conditions: in vivo
# [4] = Tmax in rat at 1 mg/kg, iv and 1 mg/kg, po; assay type: ADME, organism-based; conditions: in vivo
# [5] = Half life in rat at 1 mg/kg, iv and 1 mg/kg, po; assay type: ADME, organism-based; conditions: in vivo
# [6] = Clearance in rat at 1 mg/kg, iv and 1 mg/kg, po; assay type: ADME, organism-based; conditions: in vivo
# [7] = Volume of distribution in rat at 1 mg/kg, iv and 1 mg/kg, po; assay type: ADME, organism-based; conditions: in vivo
# [8] = Oral bioavailability in rat at 1 mg/kg; assay type: ADME, organism-based; conditions: in vivo
# [9] = Equilibrium solubility in at pH 7.4; assay type: physicochemical; conditions: buffer
# [10] = Metabolic stability in rat liver microsomes assessed as compound remaining at 1 uM after 10 mins by LCMS analysis; assay type: ADME, Microsome; conditions: read-out: Activity
# Procedure, shortened: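 Compound (1 μM) incubated at 37 °C with 0.5 mg/mL male pooled rat liver microsomes; NADPH added to start the reaction. Aliquots were taken at 0 and 10 min and quenched into ice-cold acetonitrile with internal standard, then centrifuged. Parent was monitored as the M+1 ion by ESI-LCMS in selected-ion mode. Percent remaining was taken as the 10 min/0 min signal ratio, corrected by internal-standard recovery.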
# [11] = tested on: MDR1; experiment: Apparent permeability across pig LLC-PK1 cells expressing MDR1; assay type: ADME, cell-based, Sus scrofa
# [12] = tested on: LLC-PK1; experiment: Efflux ratio of permeability from […] in MDR1 transfected pig LLC-PK1 cells; assay type: ADME, cell-based, Sus scrofa
# [13] = target: T1, Transient receptor potential cation channel subfamily V member 1 (Rattus norvegicus, UniProt O35433); experiment: Inhibition of rat TRPV1 at pH 5 to 5.5
# T1 sequence (O35433 whole entry): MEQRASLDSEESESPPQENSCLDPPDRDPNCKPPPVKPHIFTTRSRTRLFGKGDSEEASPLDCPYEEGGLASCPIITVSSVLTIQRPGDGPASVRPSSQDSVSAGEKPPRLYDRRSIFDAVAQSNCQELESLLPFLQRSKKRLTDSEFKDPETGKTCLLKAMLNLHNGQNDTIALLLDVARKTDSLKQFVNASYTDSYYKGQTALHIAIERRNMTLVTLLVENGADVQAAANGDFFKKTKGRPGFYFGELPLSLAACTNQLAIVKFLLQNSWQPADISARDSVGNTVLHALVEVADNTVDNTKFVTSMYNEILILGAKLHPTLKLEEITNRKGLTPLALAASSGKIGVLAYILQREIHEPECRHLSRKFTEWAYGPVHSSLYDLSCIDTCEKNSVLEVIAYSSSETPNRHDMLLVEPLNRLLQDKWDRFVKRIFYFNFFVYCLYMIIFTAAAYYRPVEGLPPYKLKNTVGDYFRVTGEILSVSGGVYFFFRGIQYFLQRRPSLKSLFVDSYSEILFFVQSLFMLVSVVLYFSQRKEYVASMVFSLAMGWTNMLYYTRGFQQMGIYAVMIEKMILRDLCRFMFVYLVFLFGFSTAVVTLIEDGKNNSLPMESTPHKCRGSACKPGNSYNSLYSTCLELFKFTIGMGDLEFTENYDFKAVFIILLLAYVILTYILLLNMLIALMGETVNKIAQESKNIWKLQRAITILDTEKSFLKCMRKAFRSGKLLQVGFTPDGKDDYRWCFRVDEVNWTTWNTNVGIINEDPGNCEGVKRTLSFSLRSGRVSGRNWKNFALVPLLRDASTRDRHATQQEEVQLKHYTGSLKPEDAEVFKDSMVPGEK
# [14] = Protein binding in rat plasma; assay type: ADME, cell-free; conditions: read-out: PPB (converted)
# [15] = Ratio of drug level in brain to plasma in rat at 3 mg/kg, po after 1 hr; assay type: ADME, organism-based; set-up: dose 3 mg/kg, route oral
# [16] = target: hERG (KCNH2) (Homo sapiens, UniProt Q12809); experiment: Inhibition of human ERG expressed in COS7 cells at 10 uM by electrophysiology assay; assay type: cell-based, COS-7; conditions: COS7 cells expressing human ERG
# [17] = target: Mitogen-activated protein kinase 3 (Homo sapiens, UniProt P27361); experiment: Inhibition of human ERK1
# Mitogen-activated protein kinase 3, sequence (P27361 whole entry): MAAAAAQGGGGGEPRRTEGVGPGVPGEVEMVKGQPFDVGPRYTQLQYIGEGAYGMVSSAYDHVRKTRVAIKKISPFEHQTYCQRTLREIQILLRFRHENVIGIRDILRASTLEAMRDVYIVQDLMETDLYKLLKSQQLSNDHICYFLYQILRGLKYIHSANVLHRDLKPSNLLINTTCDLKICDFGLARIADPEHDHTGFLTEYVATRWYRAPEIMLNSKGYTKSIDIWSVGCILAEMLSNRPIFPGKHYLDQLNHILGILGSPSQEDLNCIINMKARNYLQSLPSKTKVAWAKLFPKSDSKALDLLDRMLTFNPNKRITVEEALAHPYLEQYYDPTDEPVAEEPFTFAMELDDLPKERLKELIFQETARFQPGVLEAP
# [18] = Fraction unbound in rat plasma; assay type: ADME, cell-free
# [19] = target: Mitogen-activated protein kinase 14 (Homo sapiens) (UniProt Q16539); experiment: Inhibition of p38alpha at 10 uM
# Mitogen-activated protein kinase 14 (Homo sapiens), sequence (Q16539 whole entry): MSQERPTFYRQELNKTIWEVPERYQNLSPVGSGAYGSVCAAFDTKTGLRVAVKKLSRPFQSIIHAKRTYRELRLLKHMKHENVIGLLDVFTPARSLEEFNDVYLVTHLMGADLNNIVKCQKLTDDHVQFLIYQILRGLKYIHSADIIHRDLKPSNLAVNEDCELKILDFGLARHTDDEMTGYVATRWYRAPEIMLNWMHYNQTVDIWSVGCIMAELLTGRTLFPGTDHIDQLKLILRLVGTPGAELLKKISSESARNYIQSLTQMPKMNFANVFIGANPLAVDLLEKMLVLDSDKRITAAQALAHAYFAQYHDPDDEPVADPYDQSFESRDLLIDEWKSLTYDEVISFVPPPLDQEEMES
# [20] = Inhibition of PKA at 10 uM
# [21] = target: Protein kinase C alpha type (Homo sapiens) (UniProt P17252); experiment: Inhibition of PKCalpha at 10 uM
# [22] = target: Epidermal growth factor receptor (Homo sapiens) (UniProt P00533); experiment: Inhibition of EGFR at 10 uM
# Epidermal growth factor receptor (Homo sapiens), sequence (P00533 whole entry): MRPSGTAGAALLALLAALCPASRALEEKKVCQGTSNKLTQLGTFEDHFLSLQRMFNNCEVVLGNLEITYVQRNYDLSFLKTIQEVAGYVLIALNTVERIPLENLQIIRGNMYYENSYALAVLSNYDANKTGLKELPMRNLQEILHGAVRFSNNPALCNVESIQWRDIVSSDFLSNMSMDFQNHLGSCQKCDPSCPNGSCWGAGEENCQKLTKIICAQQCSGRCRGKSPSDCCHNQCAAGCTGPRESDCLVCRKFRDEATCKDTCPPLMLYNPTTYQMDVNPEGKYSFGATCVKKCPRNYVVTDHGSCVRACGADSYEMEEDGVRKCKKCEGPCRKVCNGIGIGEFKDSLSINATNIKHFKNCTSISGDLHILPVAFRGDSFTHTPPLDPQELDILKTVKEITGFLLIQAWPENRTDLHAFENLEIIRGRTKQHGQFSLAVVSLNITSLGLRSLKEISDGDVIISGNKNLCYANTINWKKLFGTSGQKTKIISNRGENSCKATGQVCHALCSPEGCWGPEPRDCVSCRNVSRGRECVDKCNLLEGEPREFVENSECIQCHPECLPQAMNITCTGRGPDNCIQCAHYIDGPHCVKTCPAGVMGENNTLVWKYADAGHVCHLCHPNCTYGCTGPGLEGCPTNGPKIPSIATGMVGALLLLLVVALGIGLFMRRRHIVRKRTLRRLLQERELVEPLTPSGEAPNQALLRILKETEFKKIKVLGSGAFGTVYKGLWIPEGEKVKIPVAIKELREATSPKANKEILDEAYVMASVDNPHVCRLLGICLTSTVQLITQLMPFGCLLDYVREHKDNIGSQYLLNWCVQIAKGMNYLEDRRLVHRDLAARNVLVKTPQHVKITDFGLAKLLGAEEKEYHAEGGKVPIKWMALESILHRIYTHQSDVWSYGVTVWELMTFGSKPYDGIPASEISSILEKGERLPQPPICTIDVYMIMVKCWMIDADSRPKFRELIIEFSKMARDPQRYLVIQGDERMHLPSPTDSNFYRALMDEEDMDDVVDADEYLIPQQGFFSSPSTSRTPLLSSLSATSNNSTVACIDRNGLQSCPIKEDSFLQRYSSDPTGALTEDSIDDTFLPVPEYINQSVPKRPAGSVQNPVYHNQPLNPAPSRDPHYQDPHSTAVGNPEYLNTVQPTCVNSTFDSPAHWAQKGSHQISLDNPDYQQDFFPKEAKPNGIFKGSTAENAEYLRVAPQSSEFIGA
# [23] = target: Insulin receptor (Homo sapiens) (UniProt P06213); experiment: Inhibition of insulin receptor at 10 uM
# [24] = tested on: Rattus norvegicus; experiment: Induction of hyperthermia in Sprague-Dawley rat at 3 mg/kg, po after 1 hr; assay type: organism-based; set-up: dose 3 mg/kg, route oral; conditions: in vivo
# [25] = target: Voltage-gated L-type calcium channel (Rattus norvegicus, UniProt P22002+Q02485+P27732); experiment: Inhibition of rat L-type calcium channel
# [26] = AUC (0 to 24 hrs) in rat at 1 mg/kg, po; assay type: ADME, organism-based; set-up: time < 24 hr, dose 1 mg/kg, route oral; conditions: plasma
# [27] = AUC (0 to 24 hrs) in rat at 10 mg/kg, po; assay type: ADME, organism-based; set-up: time < 24 hr, dose 10 mg/kg, route oral; conditions: plasma
# [28] = AUC (0 to 24 hrs) in rat at 100 mg/kg, po; assay type: ADME, organism-based; set-up: time < 24 hr, dose 100 mg/kg, route oral; conditions: plasma
# [29] = Cmax in rat at 1 mg/kg, po; assay type: ADME, organism-based; set-up: dose 1 mg/kg, route oral; conditions: in vivo
# [30] = Cmax in rat at 10 mg/kg, po; assay type: ADME, organism-based; set-up: dose 10 mg/kg, route oral; conditions: in vivo
# [31] = Cmax in rat at 100 mg/kg, po; assay type: ADME, organism-based; set-up: dose 100 mg/kg, route oral; conditions: in vivo
# [32] = Tmax in rat at 1 mg/kg, po; assay type: ADME, organism-based; set-up: dose 1 mg/kg, route oral; conditions: in vivo
# [33] = Tmax in rat at 10 mg/kg, po; assay type: ADME, organism-based; set-up: dose 10 mg/kg, route oral; conditions: in vivo
# [34] = Tmax in rat at 100 mg/kg, po; assay type: ADME, organism-based; set-up: dose 100 mg/kg, route oral; conditions: in vivo
# [35] = tested on: Rattus norvegicus; experiment: Analgesic activity in rat assessed as complete reversal of carrageenan-induced thermal hyperalgesia at 3 mg/kg, po administered 2 hrs after carrageenan challenge; assay type: functional, organism-based; set-up: dose 3 mg/kg
# [36] = tested on: Rattus norvegicus; experiment: Analgesic activity in po dosed rat assessed as reversal of carrageenan-induced thermal hyperalgesia administered 2 hrs after carrageenan challenge; assay type: functional, organism-based
# [37] = Plasma concentration in carrageenan treated rat at 3 mg/kg, po administered 2 hrs after carrageenan challenge measured after 1 hr; assay type: ADME, organism-based; set-up: dose 3 mg/kg, route oral
# [38] = Plasma concentration in carrageenan treated rat at 1 mg/kg, po administered 2 hrs after carrageenan challenge measured after 1 hr; assay type: ADME, organism-based; set-up: dose 1 mg/kg, route oral
# [39] = Plasma concentration in carrageenan treated rat at 0.3 mg/kg, po administered 2 hrs after carrageenan challenge measured after 1 hr; assay type: ADME, organism-based; set-up: dose 0.3 mg/kg, route oral
# [40] = tested on: Rattus norvegicus; experiment: Analgesic activity against CFA-induced inflammatory pain in Sprague-Dawley rat assessed as reversal of decrease in weight bearing at 10 mg/kg, po qd for 3 days administered 24 hrs after CFA challenge; assay type: functional, organism-based; set-up: dose 10 mg/kg
# [41] = Plasma concentration in complete Freund's adjuvant treated Sprague-Dawley rat at 1 mg/kg, po administered 24 hrs after CFA challenge after 2 hrs post dose; assay type: ADME, organism-based; set-up: dose 1 mg/kg, route oral
# [42] = Plasma concentration in complete Freund's adjuvant treated Sprague-Dawley rat at 3 mg/kg, po administered 24 hrs after CFA challenge after 2 hrs post dose; assay type: ADME, organism-based; set-up: dose 3 mg/kg, route oral
# [43] = Plasma concentration in complete Freund's adjuvant treated Sprague-Dawley rat at 10 mg/kg, po administered 24 hrs after CFA challenge after 2 hrs post dose; assay type: ADME, organism-based; set-up: dose 10 mg/kg, route oral
# [44] = Plasma concentration in complete Freund's adjuvant treated Sprague-Dawley rat at 1 mg/kg, po qd for 2 days administered 24 hrs after CFA challenge after 2 hrs last post dose; assay type: ADME, organism-based; set-up: dose 1 mg/kg, route oral
# [45] = Plasma concentration in complete Freund's adjuvant treated Sprague-Dawley rat at 3 mg/kg, po qd for 2 days administered 24 hrs after CFA challenge after 2 hrs last post dose; assay type: ADME, organism-based; set-up: dose 3 mg/kg, route oral
# [46] = Plasma concentration in complete Freund's adjuvant treated Sprague-Dawley rat at 10 mg/kg, po qd for 2 days administered 24 hrs after CFA challenge after 2 hrs last post dose; assay type: ADME, organism-based; set-up: dose 10 mg/kg, route oral
# [47] = Plasma concentration in complete Freund's adjuvant treated Sprague-Dawley rat at 1 mg/kg, po qd for 3 days administered 24 hrs after CFA challenge after 2 hrs last post dose; assay type: ADME, organism-based; set-up: dose 1 mg/kg, route oral
# [48] = Plasma concentration in complete Freund's adjuvant treated Sprague-Dawley rat at 3 mg/kg, po qd for 3 days administered 24 hrs after CFA challenge after 2 hrs last post dose; assay type: ADME, organism-based; set-up: dose 3 mg/kg, route oral
# [49] = Plasma concentration in complete Freund's adjuvant treated Sprague-Dawley rat at 10 mg/kg, po qd for 3 days administered 24 hrs after CFA challenge after 2 hrs last post dose; assay type: ADME, organism-based; set-up: dose 10 mg/kg, route oral
# [50] = tested on: Rattus norvegicus; experiment: Induction of hyperthermia in Sprague-Dawley rat at 3 mg/kg, po after 10 hrs; assay type: organism-based; set-up: dose 3 mg/kg, route oral; conditions: in vivo
# [51] = tested on: Rattus norvegicus; experiment: Induction of hyperthermia in Sprague-Dawley rat at 3 mg/kg, po qd for 4 days; assay type: organism-based; set-up: dose 3 mg/kg, route oral; conditions: in vivo, 96 h
# [52] = organism: Homo sapiens; experiment: Protein binding in human plasma; conditions: read-out: PPB (converted)
# [53] = organism: Homo sapiens; experiment: Fraction unbound in human plasma
# [54] = Tmax in rat at […], iv and 10 mg/kg, po; assay type: ADME, organism-based; conditions: in vivo
# [55] = Half life in rat at […], iv and 10 mg/kg, po; assay type: ADME, organism-based; conditions: in vivo
# [56] = Clearance in rat at […], iv and 10 mg/kg, po; assay type: ADME, organism-based; conditions: in vivo
# [57] = Volume of distribution in rat at […], iv and 10 mg/kg, po; assay type: ADME, organism-based; conditions: in vivo
# [58] = Oral bioavailability in rat at 10 mg/kg; assay type: ADME, organism-based; conditions: in vivo
# [59] = target: T1, Transient receptor potential cation channel subfamily V member 1; experiment: Inhibition of rat TRPV1
smiles,measurement,setting,value
FC(F)(F)c1ccc(Nc2nccc3nc(-c4ncccc4C(F)(F)F)cnc23)nc1,solubility at 4 h,[1],12 µg/mL
same,IC50,[2],79 nM
FC(F)(F)c1ccc(Nc2ccnc3nc(-c4ncccc4C(F)(F)F)cnc23)nc1,solubility at 4 h,[1],8 µg/mL
same,IC50,[2],0.23 nM
FC(F)(F)c1ccc(Nc2ccnc3nc(-c4ncccc4C(F)(F)F)ccc23)nc1,solubility at 4 h,[1],40 µg/mL
same,LBF,[3],45%
same,Tmax,[4],1.1 h
same,half-life,[5],1.4 h
same,clearance,[6],34 mL/min/kg
same,Vd,[7],3.9 L/kg
same,bioavailability,[8],52%
same,solubility thermodynamic,[9],2 µg/mL
same,"remaining at 10 min, 1 µM",[10],100%
same,Papp,[11],29.8 ×10⁻⁶ cm/s
same,Ratio,[12],1.7
same,IC50,[13],3.25 nM
same,fraction unbound,[14],0.107
same,Kp at 1 h,[15],0.3
same,inhibition at 10 µM,[16],47%
same,IC50,[17],980 nM
same,fraction unbound,[18],0.107
same,inhibition,[19],inactive
same,inhibition,[20],inactive
same,inhibition,[21],inactive
same,inhibition,[22],inactive
same,inhibition,[23],inactive
same,Activity,[24],Non-toxic
same,IC50,[25],3000 nM
same,AUC(0-t) at 24 h,[26],0.6 µM·h
same,AUC(0-t) at 24 h,[27],22.6 µM·h
same,AUC(0-t) at 24 h,[28],204 µM·h
same,Cmax,[29],240 nM
same,Cmax,[30],2870 nM
same,Cmax,[31],12900 nM
same,Tmax,[32],1.1 h
same,Tmax,[33],3.33 h
same,Tmax,[34],6 h
same,Activity,[35],Active
same,Activity,[36],Dose-dependent effect
same,concentration at 1 h,[37],1400 nM
same,concentration at 1 h,[38],300 nM
same,concentration at 1 h,[39],60 nM
same,Activity,[40],Active
same,concentration at 2 h,[41],100 nM
same,concentration at 2 h,[42],230 nM
same,concentration at 2 h,[43],2300 nM
same,concentration at 2 h,[44],390 nM
same,concentration at 2 h,[45],1330 nM
same,concentration at 2 h,[46],5230 nM
same,concentration at 2 h,[47],380 nM
same,concentration at 2 h,[48],930 nM
same,concentration at 2 h,[49],3260 nM
same,Activity,[50],Non-toxic
same,Activity,[51],Non-toxic
same,fraction unbound,[52],0.065
same,fraction unbound,[53],0.065
same,IC50,[2],2.2 nM
Cl.FC(F)(F)c1ccc(Nc2ncnc3cc(-c4ncccc4C(F)(F)F)ccc23)cn1,solubility at 4 h,[1],35 µg/mL
same,Tmax,[54],4.7 h
same,half-life,[55],4 h
same,clearance,[56],22 mL/min/kg
same,Vd,[57],5.5 L/kg
same,bioavailability,[58],65%
same,"remaining at 10 min, 1 µM",[10],100%
FC(F)(F)c1ccc(Nc2ncnc3nc(-c4ncccc4C(F)(F)F)ncc23)cc1,solubility at 4 h,[1],4 µg/mL
same,IC50,[2],665 nM
O=C(Nc1ccccc1Br)N[C@@H]1CCN(c2ccc(C(F)(F)F)cn2)C1 [SB-705498],IC50,[59],32 nM
FC(F)(F)c1ccc(Nc2cnnc3cc(-c4ncccc4C(F)(F)F)ccc23)nc1,IC50,[2],29 nM
FC(F)(F)c1ccc(Nc2ccnc3nc(-c4ncccc4C(F)(F)F)ccc23)cc1,solubility at 4 h,[1],24 µg/mL
same,IC50,[2],6.1 nM
